This passage reports IC50 and inhibition results from ChEMBL document CHEMBL3393016, “Development of novel Asf1-H3/H4 inhibitors” (Bioorg Med Chem Lett, 2015).

Activity calls are given as the source filed them. The rule behind the calls is not given here.

As a reminder, the IC50 is the concentration that gives 50% inhibition.

The target in the first assay is T1, Histone chaperone ASF1A (Homo sapiens, UniProt Q9Y294). Nature of the assay: Inhibition of His-tagged human Asf1a binding with H3/H4 assessed as fluorescence intensity after 30 mins by ALPHA assay.
T1 sequence (Q9Y294 whole entry): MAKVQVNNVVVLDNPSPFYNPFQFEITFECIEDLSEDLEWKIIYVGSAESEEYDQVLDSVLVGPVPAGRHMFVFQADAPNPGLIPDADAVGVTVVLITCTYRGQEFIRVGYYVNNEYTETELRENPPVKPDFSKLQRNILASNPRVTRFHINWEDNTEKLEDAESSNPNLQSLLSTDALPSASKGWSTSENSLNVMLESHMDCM
Turning to `COc1cc(/C=N/NC(=O)c2ccc(NC(C)=O)cc2)cc(Br)c1O`, the IC50 was over 100 µM.

Regarding `COc1cc(/C=N/NC(=O)Cc2ccc(NC(=O)c3ccccc3)cc2)cc(Br)c1O`, the IC50 is over 100 µM.

Regarding `COc1cc(/C=N/N(C)C(=O)c2ccc(NC(=O)c3ccccc3)cc2)cc(Br)c1O`, the IC50 was over 12 µM.

On to `COc1cc(/C=N/NC(=O)c2ccc(NC(=O)c3ccccc3)cc2)ccn1`, for which the IC50 was over 100 µM.

As to `COc1cc(CNNC(=O)c2ccc(NC(=O)c3ccccc3)cc2)cc(Br)c1O`, the half-inhibitory concentration (IC50) is over 100 µM.

With `O=C(N/N=C/c1ccncc1)c1ccc(NC(=O)c2ccccc2)cc1`, the IC50 is over 100 µM.

Turning to `COc1cc(/C=N/NC(=O)c2ccc(NC(=O)c3ccccc3)cc2)ccc1O`, the half-inhibitory concentration (IC50) is over 100 µM.

On to `COc1cc(CCNC(=O)c2ccc(NC(=O)c3ccccc3)cc2)cc(Br)c1O`, for which the IC50 is over 100 µM.

For the molecule `O=C(N/N=C/c1cccc(OCCN2CCOCC2)c1)c1ccc(NC(=O)c2ccccc2)cc1`, the IC50 was over 100 µM.

As to `COc1cc(/C=N/NC(=O)C2CCNCC2)cc(Br)c1O`, the half-maximal inhibitory concentration (IC50) was over 100 µM.

Take `COc1cc(C/C=N/NC(=O)c2ccc(NC(=O)c3ccccc3)cc2)cc(Br)c1O`: the IC50 was over 100 µM.

Turning to `COc1cc(/C=N/NC(=O)c2ccccc2)cc(Br)c1O`, the IC50 was over 100 µM.

For the molecule `O=C(N/N=C/c1cc(Br)ccc1O)c1ccncc1`, the IC50 was found to be 0.6 µM.

In the case of `COc1cc(/C=N/NC(=O)c2ccc(NC(=O)c3ccccc3)c(COCCN(C)C)c2)cc(Br)c1O`, the IC50 was over 100 µM.

With `COc1cc(/C=N/NC(=O)c2ccncc2)cc(Br)c1O`, the IC50 was over 100 µM.

On to `COc1cc(/C=N/NC(=O)c2ccc(NC(C)=O)nc2)cc(Br)c1O`, for which the IC50 is over 100 µM.

`COc1cc(/C=N/NC(=O)C2CCOCC2)cc(Br)c1O`: the IC50 is over 100 µM.

For another assay, the system named is MDA-MB-231. Kind of assay: Cytotoxicity against human MDA-MB-231 cells assessed as inhibition of cell viability at 24 uM after 24 hrs by trypan blue exclusion assay. Format: functional, cell-based. Summed up:
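MDA-MB-231 cells grown to 80% confluence, seeded at 1.5 × 10^5 cells/mL and incubated overnight. Medium then replaced with serum-free medium containing drug at 24 μM. After 1 h, FBS added to each well. Viable cell density counted by trypan blue exclusion after a further 24 h. Viability expressed as percent of DMSO-only control.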
As for `COc1ccc(-c2cc(C(=O)C3CCCCN3)c3ccccc3n2)cc1` (configuration not stated), the inhibition entry was “inactive”.

For the molecule `COc1ccc(-c2cc(C(=O)N3CCCCC3)c3ccccc3n2)cc1`, the inhibition entry is “inactive”.

With `CCN(CC)C(=O)c1cc(-c2ccc(OC)cc2)nc2ccccc12`, the inhibition entry is “inactive”.

`COc1ccc(-c2cc(C(=O)N3CCOCC3)c3ccccc3n2)cc1`: the inhibition result was “inactive”.

On to `COc1ccc(-c2cc([C@@H](O)[C@@H]3CCCCN3)c3ccccc3n2)cc1` (racemic), for which the inhibition entry is “Active”.

For the molecule `COc1ccc(-c2cc(C(=O)N(C)C)c3ccccc3n2)cc1`, the inhibition result is “inactive”.

On to `COc1ccc(-c2cc([C@H](O)[C@@H]3CCCCN3)c3ccccc3n2)cc1` (racemic), for which the inhibition result was “Active”.

As for `COc1ccc(-c2cc(C(=O)NCCO)c3ccccc3n2)cc1`, the inhibition entry is “inactive”.

A further assay addresses T1, Histone chaperone ASF1A. Nature of the assay: Inhibition of globular core domain of Asf1 (unknown origin) binding with H3/H4 after 15 to 30 mins by ELISA assay. The gist of the method:
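Wells coated with H3/H4 dimer at 1 μg/mL in PBS-T at 4°C overnight, then blocked with 5% milk in PBS-T. Asf1 globular core at 5 μM preincubated with compound at 100 μM (or various concentrations) for 1 h at 4°C. Samples diluted in 10 mM Tris pH 7.9, 1 mM DTT and bound to plate 1 h at room temperature. Bound Asf1 detected with anti-Asf1 and HRP secondary antibodies, then TMB for 15–30 min; OD read at 450 nm.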
On the technique in general: ELISA stands for enzyme-linked immunosorbent assay.
Take `COc1cc(C2C(Cl)C(=O)N2NC(=O)c2ccc(N)cc2)cc(Br)c1O` (configuration not stated): the inhibition result was “Active”.

With `COc1ccc(-c2cc([C@@H](O)[C@@H]3CCCCN3)c3ccccc3n2)cc1` (racemic), the inhibition entry is “Active”.
